The source made the active and inactive calls. The rule behind the calls is not given here.
Experiments:
Assay type in all cases: functional
HCT-15 = assay: Growth inhibition of human HCT15 cells at 10 uM after 48 hrs by SRB assay; conditions: HCT-15, 48 h, read-out: GI
Outline: (§1)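 Cells grown in RPMI 1640 with 5% FBS and 2 mM L-glutamine, plated at 5000–40,000 cells/well by doubling time and preincubated 24 h (37 °C, 5% CO2); a time-zero plate is TCA-fixed. Single dose added, then 48 h incubation. Fixed with cold TCA, stained with 0.4% SRB, dye solubilized in 10 mM Tris base, absorbance at 515 nm; percent growth vs time-zero and untreated control.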

NCI-H522 = assay: Growth inhibition of human NCI-H522 cells at 10 uM after 48 hrs by SRB assay; conditions: NCI-H522, 48 h, read-out: GI; outline: as §1
NCI-H322M = assay: Growth inhibition of human NCI-H322M cells at 10 uM after 48 hrs by SRB assay; conditions: read-out: GI; outline: as §1
NCI-H460 = assay: Growth inhibition of human NCI-H460 cells at 10 uM after 48 hrs by SRB assay; conditions: NCI-H460, 48 h, read-out: GI; outline: as §1
NCI-H23 = assay: Growth inhibition of human NCI-H23 cells at 10 uM after 48 hrs by SRB assay; conditions: NCI-H23, 48 h, read-out: GI; outline: as §1
HOP-92 = assay: Growth inhibition of human HOP92 cells at 10 uM after 48 hrs by SRB assay; conditions: HOP-92, 48 h, read-out: GI; outline: as §1
HOP-62 = assay: Growth inhibition of human HOP62 cells at 10 uM after 48 hrs by SRB assay; conditions: HOP-62, 48 h, read-out: GI; outline: as §1
SR = assay: Growth inhibition of human SR cells at 10 uM after 48 hrs by SRB assay; conditions: read-out: GI
Outline: (§2)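 NCI 60-cell-line screen with a single 10 µM dose. Cells are grown in RPMI 1640 with 5% FBS and 2 mM L-glutamine, plated at 5000–40,000 cells/well according to doubling time, and preincubated 24 h at 37 °C, 5% CO2; time-zero plates are TCA-fixed at that point. Drug exposure is 48 h. Adherent cells are fixed with cold TCA, stained with 0.4% SRB in 1% acetic acid and read at 515 nm. Percent growth is calculated relative to time-zero and untreated controls and reported as GI%.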

MDA-MB-468 = assay: Growth inhibition of human MDA-MB-468 cells at 10 uM after 48 hrs by SRB assay; conditions: for inhibition of growth at 10 µM: MDA-MB-468, 48 h, read-out: GI; outline: as §1
BT-549 = assay: Growth inhibition of human BT549 cells at 10 uM after 48 hrs by SRB assay; conditions: BT-549, 48 h, read-out: GI; outline: as §1
Hs-578T = assay: Growth inhibition of human Hs578T cells at 10 uM after 48 hrs by SRB assay; conditions: read-out: GI; outline: as §1
MCF7 = assay: Growth inhibition of human MCF7 cells at 10 uM after 48 hrs by SRB assay; conditions: MCF7, 48 h, read-out: GI; outline: as §1
PC-3 = assay: Growth inhibition of human PC3 cells at 10 uM after 48 hrs by SRB assay; conditions: PC-3, 48 h, read-out: GI; outline: as §1
DU-145 = assay: Growth inhibition of human DU145 cells at 10 uM after 48 hrs by SRB assay; conditions: DU-145, 48 h, read-out: GI; outline: as §1
UO-31 = assay: Growth inhibition of human UO31 cells at 10 uM after 48 hrs by SRB assay; conditions: UO-31, 48 h, read-out: GI; outline: as §2
RXF 393 = assay: Growth inhibition of human RXF393 cells at 10 uM after 48 hrs by SRB assay; conditions: RXF 393, 48 h, read-out: GI; outline: as §1
SN12C = assay: Growth inhibition of human SN12C cells at 10 uM after 48 hrs by SRB assay; conditions: read-out: GI; outline: as §2
A498 = assay: Growth inhibition of human A498 cells at 10 uM after 48 hrs by SRB assay; conditions: A498, 48 h, read-out: GI; outline: as §1
ACHN = assay: Growth inhibition of human ACHN cells at 10 uM after 48 hrs by SRB assay; conditions: read-out: GI; outline: as §1
CAKI-1 = assay: Growth inhibition of human Caki1 cells at 10 uM after 48 hrs by SRB assay; conditions: CAKI-1, 48 h, read-out: GI; outline: as §1
786-0 = assay: Growth inhibition of human 786-0 cells at 10 uM after 48 hrs by SRB assay; conditions: 786-0, 48 h, read-out: GI; outline: as §1
[1] = Growth inhibition of human NCI-ADR-RES cells at 10 uM after 48 hrs by SRB assay; conditions: read-out: GI; outline: as §1
OVCAR-5 = assay: Growth inhibition of human OVCAR5 cells at 10 uM after 48 hrs by SRB assay; conditions: OVCAR-5, 48 h, read-out: GI; outline: as §1
OVCAR-4 = assay: Growth inhibition of human OVCAR4 cells at 10 uM after 48 hrs by SRB assay; conditions: OVCAR-4, 48 h, read-out: GI; outline: as §1
IGROV-1 = assay: Growth inhibition of human IGROV1 cells at 10 uM after 48 hrs by SRB assay; conditions: IGROV-1, 48 h, read-out: GI; outline: as §1
UACC-62 = assay: Growth inhibition of human UACC62 cells at 10 uM after 48 hrs by SRB assay; conditions: UACC-62, 48 h, read-out: GI; outline: as §2
SK-MEL-5 = assay: Growth inhibition of human SK-MEL-5 cells at 10 uM after 48 hrs by SRB assay; conditions: SK-MEL-5, 48 h, read-out: GI; outline: as §1
SK-MEL-28 = assay: Growth inhibition of human SK-MEL-28 cells at 10 uM after 48 hrs by SRB assay; conditions: SK-MEL-28, 48 h, read-out: GI; outline: as §1
SK-MEL-2 = assay: Growth inhibition of human SK-MEL-2 cells at 10 uM after 48 hrs by SRB assay; conditions: SK-MEL-2, 48 h, read-out: GI; outline: as §1
M14 = assay: Growth inhibition of human M14 cells at 10 uM after 48 hrs by SRB assay; conditions: M14, 48 h, read-out: GI; outline: as §1
LOX IMVI = assay: Growth inhibition of human LOXIMVI cells at 10 uM after 48 hrs by SRB assay; conditions: read-out: GI; outline: as §1
Malme-3M = assay: Growth inhibition of human MALME-3M cells at 10 uM after 48 hrs by SRB assay; conditions: read-out: GI; outline: as §1
U-251 = assay: Growth inhibition of human U251 cells at 10 uM after 48 hrs by SRB assay; conditions: U-251, 48 h, read-out: GI; outline: as §2
SNB-19 = assay: Growth inhibition of human SNB19 cells at 10 uM after 48 hrs by SRB assay; conditions: SNB-19, 48 h, read-out: GI; outline: as §2
SF-295 = assay: Growth inhibition of human SF295 cells at 10 uM after 48 hrs by SRB assay; conditions: SF-295, 48 h, read-out: GI; outline: as §1
SF-539 = assay: Growth inhibition of human SF539 cells at 10 uM after 48 hrs by SRB assay; conditions: SF-539, 48 h, read-out: GI; outline: as §1
SF-268 = assay: Growth inhibition of human SF268 cells at 10 uM after 48 hrs by SRB assay; conditions: SF-268, 48 h, read-out: GI; outline: as §1

SMILES	inhibition of growth at 10 µM (HCT-15)	inhibition of growth at 10 µM (NCI-H522)	inhibition of growth at 10 µM (NCI-H322M)	inhibition of growth at 10 µM (NCI-H460)	inhibition of growth at 10 µM (NCI-H23)	inhibition of growth at 10 µM (HOP-92)	inhibition of growth at 10 µM (HOP-62)	inhibition of growth at 10 µM (SR)	inhibition of growth at 10 µM (BT-549)	inhibition of growth at 10 µM (Hs-578T)	inhibition of growth at 10 µM (MCF7)	inhibition of growth at 10 µM (PC-3)	inhibition of growth at 10 µM (DU-145)	inhibition of growth at 10 µM (UO-31)	inhibition of growth at 10 µM (RXF 393)	inhibition of growth at 10 µM (SN12C)	inhibition of growth at 10 µM (A498)	inhibition of growth at 10 µM (ACHN)	inhibition of growth at 10 µM (CAKI-1)	inhibition of growth at 10 µM (786-0)	also measured
Nc1ccc(Sc2ccc3c4c2cccc4c(=O)n2c4ccccc4nc32)cc1	59.5%	40%	38.2%	90.5%	62.5%	71.3%	48.8%	83.9%	40.9%	40.4%	76.4%	49.6%	60.7%	90.7%	27.4%	80.8%	41.2%	77.9%	94.1%	62.7%	inhibition of growth at 10 µM (MDA-MB-468): 56.5%; inhibition of growth at 10 µM [1]: 43.4%; inhibition of growth at 10 µM (OVCAR-5): < 20%; inhibition of growth at 10 µM (OVCAR-4): 26%; inhibition of growth at 10 µM (IGROV-1): 65.5%; inhibition of growth at 10 µM (UACC-62): 68.1%; inhibition of growth at 10 µM (SK-MEL-5): 60.6%; inhibition of growth at 10 µM (SK-MEL-28): 26.3%; inhibition of growth at 10 µM (SK-MEL-2): < 20%; inhibition of growth at 10 µM (M14): 54.6%; inhibition of growth at 10 µM (LOX IMVI): 70.8%; inhibition of growth at 10 µM (Malme-3M): 66%; inhibition of growth at 10 µM (U-251): 60.1%; inhibition of growth at 10 µM (SNB-19): 53.7%; inhibition of growth at 10 µM (SF-295): 88%; inhibition of growth at 10 µM (SF-539): 51.5%; inhibition of growth at 10 µM (SF-268): 40.6%
O=c1c2cccc3c(N4CCCC4)ccc(c32)c2nc3ccccc3n12	21.4%	28.9%	< 20%	83.9%	31.8%	59.3%	33.9%	79.8%	28.8%	32.8%	50%	32.1%	21.9%	43.8%	< 20%	35.2%	62%	47.6%	48.7%	< 20%	inhibition of growth at 10 µM (MDA-MB-468): < 20%; inhibition of growth at 10 µM [1]: < 20%; inhibition of growth at 10 µM (OVCAR-5): < 20%; inhibition of growth at 10 µM (OVCAR-4): 21.2%; inhibition of growth at 10 µM (IGROV-1): 42.9%; inhibition of growth at 10 µM (UACC-62): 37.5%; inhibition of growth at 10 µM (SK-MEL-5): 35.5%; inhibition of growth at 10 µM (SK-MEL-28): < 20%; inhibition of growth at 10 µM (SK-MEL-2): < 20%; inhibition of growth at 10 µM (M14): < 20%; inhibition of growth at 10 µM (LOX IMVI): 48.3%; inhibition of growth at 10 µM (Malme-3M): 29.6%; inhibition of growth at 10 µM (U-251): 35.3%; inhibition of growth at 10 µM (SNB-19): 24%; inhibition of growth at 10 µM (SF-295): 40.2%; inhibition of growth at 10 µM (SF-539): < 20%; inhibition of growth at 10 µM (SF-268): < 20%
O=c1c2cccc3c(N4CCOCC4)ccc(c32)c2nc3ccccc3n12	< 20%	< 20%	< 20%	< 20%	23.1%	40.8%	< 20%	< 20%	< 20%	59.8%	76%	< 20%	< 20%	34.1%	< 20%	< 20%	< 20%	< 20%	30.4%	< 20%	growth inhibition (GI) (MDA-MB-468): Active; inhibition of growth at 10 µM [1]: < 20%; inhibition of growth at 10 µM (OVCAR-5): < 20%; inhibition of growth at 10 µM (OVCAR-4): 30.1%; inhibition of growth at 10 µM (IGROV-1): 41.7%; inhibition of growth at 10 µM (UACC-62): 37.9%; inhibition of growth at 10 µM (SK-MEL-5): 26.6%; inhibition of growth at 10 µM (SK-MEL-28): < 20%; inhibition of growth at 10 µM (SK-MEL-2): < 20%; inhibition of growth at 10 µM (M14): < 20%; inhibition of growth at 10 µM (LOX IMVI): < 20%; inhibition of growth at 10 µM (Malme-3M): < 20%; inhibition of growth at 10 µM (U-251): < 20%; inhibition of growth at 10 µM (SNB-19): < 20%; inhibition of growth at 10 µM (SF-295): < 20%; inhibition of growth at 10 µM (SF-539): < 20%; inhibition of growth at 10 µM (SF-268): < 20%

Reference: ChEMBL document CHEMBL2424551, “Synthesis, in vitro evaluation and molecular modelling of naphthalimide analogue as anticancer agents” (2013)
